In assay [1] the target is T1, Cannabinoid receptor 2 (Homo sapiens, UniProt P34972). As to the kind of experiment: Displacement of [3H]CP-55940 from human CB2 receptor expressed in CHO-K1 cells. It is filed as cell-based. The method, boiled down:
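Human CB2 expressed in CHO-K1 cell membranes, […]. Nonspecific binding with 10 µM unlabeled agonist. Glass-fiber filtration, then liquid scintillation counting. Duplicates, 3-6 independent experiments.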
In general terms: Displacement assays read how much labelled ligand stays bound in the presence of the test substance.

Assay [2] addresses T2, Cannabinoid receptor 1 (Homo sapiens, UniProt P21554). The assay is described as follows: biochemical. It is filed as cell-based, CHO-K1.
The target of assay [3] is T2, Cannabinoid receptor 1. As to the kind of experiment: biochemical. It counts as cell-based, HEK293.
Assay [4] deals with T2, Cannabinoid receptor 1. As to the kind of experiment: Binding affinity to CB1 receptor. The method, boiled down: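 Membranes from HEK-293 cells expressing human CB1. […] incubated with tritiated agonist radioligand (7.2 nM) or [3H]SR141716 (20 nM) in 50 mM Tris-HCl, 1 mM EDTA, 3 mM MgCl2, 5 mg/mL BSA, pH 7.4, for 1 h at 30 °C. Nonspecific binding taken with 10 µM unlabeled ligand. Filtration, then scintillation counting. Duplicates, 3-6 independent experiments.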

In assay [5] the target is T1, Cannabinoid receptor 2. The assay is described as follows: Binding affinity to CB2 receptor. Put shortly:
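Human CB2 expressed in CHO-K1 cell membranes, […]. Displacement of tritiated agonist radioligand (ca. 130 Ci/mmol, 7.2 nM) in Tris-HCl/EDTA/MgCl2/BSA buffer at pH 7.4, 1 h at 30 °C. Nonspecific binding with 10 µM unlabeled agonist. Glass-fiber filtration, then liquid scintillation counting. Duplicates, 3-6 independent experiments.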

The species named for a further assay is Homo sapiens. The assay is described as follows: Selectivity for human CB2 receptor over human CB1 receptor.

Structures are written as SMILES.

T2 sequence (P21554 whole entry): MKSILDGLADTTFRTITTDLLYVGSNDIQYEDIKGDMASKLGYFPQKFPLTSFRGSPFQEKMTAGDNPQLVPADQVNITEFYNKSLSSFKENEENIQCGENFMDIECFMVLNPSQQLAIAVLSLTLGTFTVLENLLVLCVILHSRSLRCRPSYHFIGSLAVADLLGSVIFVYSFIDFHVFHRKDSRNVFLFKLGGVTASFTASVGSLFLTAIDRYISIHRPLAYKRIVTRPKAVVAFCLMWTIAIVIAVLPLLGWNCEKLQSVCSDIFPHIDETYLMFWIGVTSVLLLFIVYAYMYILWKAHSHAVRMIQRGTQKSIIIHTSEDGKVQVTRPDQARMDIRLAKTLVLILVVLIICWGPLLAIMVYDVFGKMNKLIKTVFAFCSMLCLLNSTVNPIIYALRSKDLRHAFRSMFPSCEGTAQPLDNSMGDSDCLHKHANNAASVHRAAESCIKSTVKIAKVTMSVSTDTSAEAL
T1 sequence (P34972 whole entry): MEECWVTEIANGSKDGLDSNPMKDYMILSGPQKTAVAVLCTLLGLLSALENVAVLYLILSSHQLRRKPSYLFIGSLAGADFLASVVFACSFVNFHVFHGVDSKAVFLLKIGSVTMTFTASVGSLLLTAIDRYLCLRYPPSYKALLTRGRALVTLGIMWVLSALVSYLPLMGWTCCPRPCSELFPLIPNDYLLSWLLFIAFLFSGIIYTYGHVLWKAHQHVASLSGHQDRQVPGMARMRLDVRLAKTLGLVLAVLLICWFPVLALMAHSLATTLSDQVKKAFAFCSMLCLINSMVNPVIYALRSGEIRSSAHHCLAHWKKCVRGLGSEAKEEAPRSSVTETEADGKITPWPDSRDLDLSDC

With `Cc1c(C(=O)NN2CCCCC2)nn(-c2ccc(Cl)cc2Cl)c1-c1ccc(Cl)cc1Cl`, the Ki turned out to be 1040 nM on Cannabinoid receptor 2 [1], 17.9 nM on Cannabinoid receptor 1 [2] and 34.2 nM on Cannabinoid receptor 1 [3].
Take `O=C(NN1CCCCC1)c1nn(-c2ccc(Cl)cc2Cl)c2c1CCc1cc(Cl)ccc1-2`: the inhibitory constant (Ki) on Cannabinoid receptor 1 [4] was 15 nM; on Cannabinoid receptor 2 [5] it was 230 nM.
As to `Cc1c(C(=O)NN2CCCCC2)nn(-c2c(Cl)cc(Cl)cc2Cl)c1-c1ccc(Cl)cc1Cl`, the inhibitory constant (Ki) came to 1110 nM at Cannabinoid receptor 2 [1], 148 nM at Cannabinoid receptor 1 [2] and 261 nM at Cannabinoid receptor 1 [3].
For the compound `Cc1cc(Cl)ccc1-c1c(C)c(C(=O)NN2CCCCC2)nn1-c1ccc(Cl)cc1Cl`, the inhibition constant (Ki) at Cannabinoid receptor 2 [1] came out at 1120 nM; at Cannabinoid receptor 1 [2], 5.83 nM; on Cannabinoid receptor 1 [3] it was 16.1 nM.
The like results for `Cc1cc(Cl)cc(C)c1-c1c(C)c(C(=O)NN2CCCCC2)nn1-c1ccc(Cl)cc1Cl` were, in that order, 758 nM, 116 nM and 194 nM.
In the case of `O=C(NN1CCCCC1)c1nn(-c2ccc(Cl)cc2Cl)c2c1CCCc1cc(Cl)ccc1-2`, the Ki on Cannabinoid receptor 1 [4] was 0.00035 nM; at Cannabinoid receptor 2 [5], 20 nM; at Cannabinoid receptor 1 [2] it was 5.55 nM; at Cannabinoid receptor 1 [3] it was 18.4 nM.
For the compound `Cc1c(C(=O)NN2CCCCC2)nn2c3ccc(Cl)cc3c3cc(Cl)ccc3c12`, the Ratio in the assay filed under Homo sapiens was 80.
Consider `Cc1cc(Cl)ccc1-c1c(C)c(C(=O)NN2CCCCC2)nn1-c1c(Cl)cc(Cl)cc1Cl`, for which the Ki at Cannabinoid receptor 2 [1] was 1780 nM; at Cannabinoid receptor 1 [2], 152 nM; at Cannabinoid receptor 1 [3] it was 251 nM.
The like results for `O=C(NN1CCCCC1)c1nn(-c2ccc(Cl)cc2Cl)c2c1CCCCc1cc(Cl)ccc1-2` were, in that order, 492 nM, 14.7 nM and 40.9 nM.

What is called Ki is a measure of affinity in units of concentration, obtained from inhibition or displacement. High values mean weaker binding, low ones tighter binding.

The values are drawn from ChEMBL document CHEMBL1150768, “Conformationally constrained analogues of N-(piperidinyl)-5-(4-chlorophenyl)-1-(2,4- dichlorophenyl)-4-methyl-1H-pyrazole-3-carboxamide (SR141716): design, synthesis, computational analysis, and biological evaluations” (J Med Chem, 2008).
